From ChEMBL document CHEMBL4052589, “Discovery of Imidazo[1,2-a]pyridine Ethers and Squaramides as Selective and Potent Inhibitors of Mycobacterial Adenosine Triphosphate (ATP) Synthesis” (J Med Chem, 2017)
≈ marks a conversion by molar mass, not a printed value. Calls of active or inactive are those of the source. The rule behind the calls is not given here.

Legend:
[1] = Inhibition of ATP synthase in Mycobacterium smegmatis inverted membrane vesicles using NADH as substrate incubated for 60 mins by luciferin-luciferase reaction based bioluminescence assay; set-up: species or system Mycolicibacterium smegmatis
Procedure, shortened: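 ATP made by oxidative phosphorylation in M. smegmatis inverted membrane vesicles (IMVs), driven by NADH with ADP and Pi as ATP synthase substrates. ATP was read by luminescence. IC50 was taken from dose-response testing.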

[2] = tested on: Mycobacterium tuberculosis; experiment: Antimycobacterial activity against Mycobacterium tuberculosis H37Rv by turbidometric method; type: functional
Procedure, shortened: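 MIC taken as the minimum concentration inhibiting M. tuberculosis growth by 80%.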

[3] = tested on: Mycolicibacterium smegmatis; experiment: Inhibition of cytochrome c oxidase in Mycobacterium smegmatis inverted membrane vesicles lacking cytochrome-bd complex assessed as reduction of oxygen consumption treated between 250 to 450 secs post NADH addition
[4] = tested on: Mycolicibacterium smegmatis; experiment: Inhibition of oxygen consumption in Mycobacterium smegmatis inverted membrane vesicles lacking cytochrome bc1 complex treated between 250 to 450 secs post NADH addition; type: functional
[5] = tested on: Mycobacterium tuberculosis; experiment: Bactericidal activity against Mycobacterium tuberculosis H37Rv; type: functional
[6] = tested on: Mycolicibacterium smegmatis; experiment: Selectivity ratio of IC50 for NDH2 in Mycobacterium smegmatis inverted membrane vesicles using NADH as substrate to IC50 for SDH in Mycobacterium smegmatis inverted membrane vesicles using succinate as substrate
[7] = tested on: Mycolicibacterium smegmatis; experiment: Selectivity ratio of IC50 for NADH dependent ATP synthesis in Mycobacterium smegmatis inverted membrane vesicles lacking cytochrome-bc1 complex to IC50 for cytochrome c oxidase in Mycobacterium smegmatis inverted membrane vesicles assessed as decrease in NADH dependent ATP synthesis
[8] = tested on: Mycobacterium tuberculosis; experiment: Antimycobacterial activity against Mycobacterium tuberculosis H37Rv infected in BALB/c mouse assessed as bacterial growth inhibition at 100 to 200 mg/kg, po qd administered […] for 2 weeks; type: functional, organism-based
Plasma [9] = experiment: Ratio of free plasma concentration in BALB/c mouse infected with Mycobacterium tuberculosis H37Rv in absence of pan CYP inhibitor ABT to presence of pan CYP inhibitor ABT; type: ADME
Mus musculus = experiment: Time required for free plasma concentration to maintain above in vitro MIC for Mycobacterium tuberculosis H37Rv in BALB/c mouse infected with Mycobacterium tuberculosis H37Rv at 100 mg/kg, po in presence of pan CYP inhibitor ABT
[10] = Selectivity index, ratio of IC50 for human THP1 cells to MIC for Mycobacterium tuberculosis H37Rv; type: toxicity; conditions: read-out: Selectivity Index
Procedure, shortened: (§1)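 Cytotoxicity index is MMIC divided by M. tuberculosis MIC. MMIC is the minimum concentration inhibiting A549 or THP1 proliferation by 50%. MIC is the concentration giving 80% growth inhibition.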

[11] = Selectivity index, ratio of IC50 for human A549 cells to MIC for Mycobacterium tuberculosis H37Rv; type: toxicity; conditions: read-out: Selectivity Index; procedure, shortened: as §1
[12] = Lipophilicity, log D of compound; type: physicochemical; conditions: octanol/water
Plasma [13] = experiment: Drug uptake in BALB/c mouse plasma at 100 mg/kg, po in presence of pan CYP inhibitor ABT by LC-MS/MS method; type: ADME, organism-based; conditions: in vivo

| SMILES | IC50 [1] | MIC80 [2] | also measured |
| --- | --- | --- | --- |
| Cc1ccc2nc(-c3ccc(F)cc3)c(OCCCOc3cncnc3)n2c1 | 5.6 µM | 6.9 µM (≈ 2.61 µg/mL) | inhibition [3]: Active; inhibition [4]: inactive |
| Cc1cnc(CNc2c(-c3ccc(C(F)(F)F)cc3)c(=O)c2=O)cn1 | 8.4 µM | 50 µM (≈ 17.4 µg/mL) |  |
| Cc1ccc2nc(-c3ccc(F)cc3)c(OCCCOc3ccc(C)nc3)n2c1 | < 0.02 µM | < 0.8 µM |  |
| Cc1ccc2nc(-c3ccc(F)cc3)c(OCCCNc3ccc(F)c(C)n3)n2c1 | 0.06 µM | < 0.5 µM | MBC [5]: > 100 µM |
| Cc1ccc2nc(-c3ccc(F)cc3)c(OCCOc3ccc(F)cc3)n2c1 | 0.02 µM | 3.1 µM (≈ 1.18 µg/mL) | inhibition [3]: Active; inhibition [4]: inactive |
| Fc1ccc(OCCOc2c(-c3ccccc3)nc3ccc(Cl)cn23)cc1 | 0.04 µM | < 1 µM | inhibition [3]: Active; inhibition [4]: inactive |
| Cc1ccc2nc(-c3ccc(F)cc3)c(OCCNC(=O)c3ccc(C)nc3)n2c1 | 7.2 µM | > 200 µM |  |
| Cc1ccc2nc(-c3ccccc3)c(OCCOc3ccc(F)cc3)n2c1 | 0.05 µM | < 1 µM | inhibition [3]: Active; inhibition [4]: inactive |
| Cc1ccc2nc(-c3ccc(F)cc3)c(OCCCOc3cncc(F)c3)n2c1 | 0.06 µM | < 0.6 µM |  |
| N#Cc1ccc2nc(-c3ccccc3)c(OCCCOc3ccccc3)n2c1 | > 100 µM | > 250 µM |  |
| N#Cc1ccc(-c2c(NCc3ccccn3)c(=O)c2=O)cc1 | 66.6 µM | 100 µM (≈ 28.9 µg/mL) |  |
| Cc1ccc2nc(-c3ccccc3)c(OCCCN3CCN(C)CC3)n2c1 | 6.4 µM | > 200 µM |  |
| Cc1ccc2nc(-c3ccccc3)c(OCCCOc3ccccc3)n2c1 | 0.03 µM | < 0.5 µM | inhibition [3]: Active; inhibition [4]: inactive |
| O=c1c(NCc2ccccc2)c(-c2ccc(N3CCOCC3)cc2)c1=O | > 100 µM | > 100 µM |  |
| O=c1c(NCc2ccccn2)c(-c2ccc(C(F)(F)F)cc2)c1=O | 0.3 µM | 6.2 µM (≈ 2.06 µg/mL) |  |
| Cc1ccc2nc(-c3ccc(F)cc3)c(OCCCN3CCN(c4ccccc4)CC3)n2c1 | 0.05 µM | < 0.8 µM |  |
| Clc1ccc2nc(-c3ccccc3)c(OCCCOc3ccccc3)n2c1 | < 0.02 µM | < 0.5 µM | MBC [5]: > 100 µM |
| O=c1c(NCc2cnccn2)c(-c2ccc(N3CCOCC3)cc2)c1=O | 0.77 µM | 3.12 to 12.5 µM (≈ 1.09 to 4.38 µg/mL) |  |

| SMILES | IC50 [1] | MIC80 [2] | also measured |
| --- | --- | --- | --- |
| Cc1ccc2nc(-c3ccc(F)cc3)c(OCCCNS(=O)(=O)c3ccc(F)cc3)n2c1 | 0.7 µM | 1.6 µM (≈ 0.732 µg/mL) |  |
| Cc1ccc2nc(-c3ccc(F)cc3)c(OCCCNc3cnc(C)c(Br)c3)n2c1 | 0.21 µM | 0.8 µM (≈ 0.375 µg/mL) |  |
| COc1nc2ccc(Br)cc2cc1[C@@H](c1ccccc1)[C@@](O)(CCN(C)C)c1cccc2ccccc12 |  |  | Ratio IC50 [6]: 1.5; Ratio IC50 [7]: 2; inhibition [3]: inactive; inhibition [4]: inactive |
| Fc1ccc(OCCOc2c(-c3ccccc3)nc3ccccn23)cc1 | 0.08 µM | < 0.8 µM |  |
| COc1ncc(NCCCOc2c(-c3ccc(F)cc3)nc3ccc(C)cn23)cc1C | 0.08 µM | < 0.8 µM |  |
| COCCCOc1c(-c2ccccc2)nc2ccccn12 | 18.9 µM | > 15 µM |  |
| O=c1c(NCc2ccc(-c3ccccc3)cn2)c(-c2ccc(N3CCOCC3)cc2)c1=O | 9.5 µM | > 100 µM |  |
| O=c1c(NCc2ccccn2)c(-c2ccc(N3CCOCC3)cc2)c1=O | 0.03 µM | 0.5 to 0.8 µM (≈ 0.175 to 0.28 µg/mL) | growth inhibition (GI) [8]: Active; Ratio (Plasma [9]): 300; Time (Mus musculus): 15 h |
| Cc1ccc2nc(-c3ccc(F)cc3)c(OCCNCc3ccc(C)c(F)c3)n2c1 | 0.07 µM | 0.6 µM (≈ 0.244 µg/mL) |  |
| CO[C@H]1/C=C/O[C@@]2(C)Oc3c(C)c(O)c4c(O)c(c(/C=N/N5CCN(C)CC5)c(O)c4c3C2=O)NC(=O)/C(C)=C\C=C\[C@H](C)[C@H](O)[C@@H](C)[C@@H](O)[C@@H](C)[C@H](OC(C)=O)[C@@H]1C [RIFAMPIN] |  | 0.004 µM (≈ 0.00329 µg/mL) |  |
| Cc1ccc2nc(-c3ccc(F)cc3)c(OCCNS(=O)(=O)c3ccc(F)c(Cl)c3)n2c1 | 0.4 µM | 3.1 µM (≈ 1.48 µg/mL) |  |
| NNC(=O)c1ccncc1 [ISONIAZID] |  | 0.02 µM (≈ 0.00274 µg/mL) |  |
| Clc1ccc2nc(-c3ccccc3)c(OCCN3CCOCC3)n2c1 | 36.1 µM | > 200 µM | Selectivity ratio [10]: 0.5; Selectivity ratio [11]: 0.5; logD [12]: 3.3 |
| Cc1ccc2nc(-c3ccc(F)cc3)c(OCCCOc3ccc(C)nc3C)n2c1 | 0.09 µM | 6.3 µM (≈ 2.55 µg/mL) |  |
| Cc1ccc2nc(-c3ccc(F)cc3)c(OCCCNc3ccc(F)c(C)c3)n2c1 | 0.005 µM | 0.03 µM (≈ 0.0122 µg/mL) | Drug uptake (Plasma [13]): Active; MBC [5]: > 100 µM |
| c1ccc(OCCCOc2c(-c3ccccc3)nc3ccccn23)cc1 | 0.13 µM | 1.6 µM (≈ 0.551 µg/mL) |  |
| Cc1ccc2nc(-c3ccc(F)cc3)c(OCCCOc3cccnc3)n2c1 | 0.16 µM | < 0.9 µM |  |
| CC(Nc1c(-c2ccc(N3CCOCC3)cc2)c(=O)c1=O)c1ccccn1 (configuration not stated) | > 25 µM | > 100 µM |  |
